Measurements published in paper PMC3187937 (Biochemistry, 2011).
Several values for one entry are separate records, joined by “and”; a condition that tells them apart may be missing. Equal entries are not always repeated. Where two headings read alike, the source gives them in different places.

How the values were obtained:
[1] = target: R. capsulatus E295V mutant cyt bc1 (Rhodobacter capsulatus, UniProt D5ANZ3, E295V); test: Michaelis-Menten kinetics of DBH2:cyt c reductase, E295V mutant enzyme; type: biochemical; conditions: DBH2 as substrate
Chain of R. capsulatus E295V mutant cyt bc1 (D5ANZ3 whole entry E295V, one chain of several): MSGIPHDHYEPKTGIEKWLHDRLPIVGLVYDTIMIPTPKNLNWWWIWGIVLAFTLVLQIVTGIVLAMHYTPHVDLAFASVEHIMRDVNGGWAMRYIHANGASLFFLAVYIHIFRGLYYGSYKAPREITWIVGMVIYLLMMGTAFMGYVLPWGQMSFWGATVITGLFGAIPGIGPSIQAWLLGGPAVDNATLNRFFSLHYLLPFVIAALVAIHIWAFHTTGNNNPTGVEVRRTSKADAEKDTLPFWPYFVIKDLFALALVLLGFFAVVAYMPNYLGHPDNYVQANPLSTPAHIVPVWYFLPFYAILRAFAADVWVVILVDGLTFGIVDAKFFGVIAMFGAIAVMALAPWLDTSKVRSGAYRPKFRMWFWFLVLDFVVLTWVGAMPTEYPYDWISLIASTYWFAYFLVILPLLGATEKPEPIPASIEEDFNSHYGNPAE

[2] = target: T1, R. capsulatus wild-type cyt bc1 (Rhodobacter capsulatus, UniProt D5ANZ3); test: Michaelis-Menten kinetics of DBH2:cyt c reductase, wild-type enzyme; type: biochemical; conditions: DBH2 as substrate
T1 sequence (D5ANZ3 1-437): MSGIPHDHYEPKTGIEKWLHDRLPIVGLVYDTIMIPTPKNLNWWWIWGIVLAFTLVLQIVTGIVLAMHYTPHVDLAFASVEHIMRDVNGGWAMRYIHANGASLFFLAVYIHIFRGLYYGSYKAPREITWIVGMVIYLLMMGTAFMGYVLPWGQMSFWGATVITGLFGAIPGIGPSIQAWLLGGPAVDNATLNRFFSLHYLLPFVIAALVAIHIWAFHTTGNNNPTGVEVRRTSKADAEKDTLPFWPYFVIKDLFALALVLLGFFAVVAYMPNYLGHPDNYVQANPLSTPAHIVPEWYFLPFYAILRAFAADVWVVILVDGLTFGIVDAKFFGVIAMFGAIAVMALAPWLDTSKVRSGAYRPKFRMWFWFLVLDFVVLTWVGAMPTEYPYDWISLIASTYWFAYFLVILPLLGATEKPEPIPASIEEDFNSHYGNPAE
T1 sequence (D5ANZ2 1-191 partner): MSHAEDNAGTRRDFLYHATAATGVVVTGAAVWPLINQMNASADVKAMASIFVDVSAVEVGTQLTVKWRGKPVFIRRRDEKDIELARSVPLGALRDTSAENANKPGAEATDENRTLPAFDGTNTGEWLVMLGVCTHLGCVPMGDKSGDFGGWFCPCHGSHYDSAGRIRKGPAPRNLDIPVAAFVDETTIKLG
T1 sequence (D5ANZ4 22-279 partner): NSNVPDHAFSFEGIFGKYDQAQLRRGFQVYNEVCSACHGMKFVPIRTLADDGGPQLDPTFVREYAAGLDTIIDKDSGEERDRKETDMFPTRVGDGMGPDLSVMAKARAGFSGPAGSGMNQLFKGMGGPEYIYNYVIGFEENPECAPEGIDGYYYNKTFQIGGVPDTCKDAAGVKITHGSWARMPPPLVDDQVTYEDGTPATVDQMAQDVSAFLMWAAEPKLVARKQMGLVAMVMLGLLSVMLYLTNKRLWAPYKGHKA
How it was run: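 Enzyme purified by DDM solubilisation of chromatophore membranes from respiratory-grown cells, then DEAE and Sephacryl S400 chromatography. Assay: 2.3 nM enzyme with 40 μM horse heart cyt c, 2 mM KCN and 0.1 g/L DDM in 50 mM sodium phosphate pH 7.4, stirred at 20 °C. DBH₂ in DMSO was varied from 0.5 to 40 μM. Initial cyt c reduction rate read at 550 nm over 1 min. Km and Vmax came from double-reciprocal plots and Michaelis-Menten fitting.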

chicken cyt bc1 = conditions: avian; ref [25]; cited from earlier work
bovine cyt bc1 [3] = conditions: cited from earlier work
[4] = target: purified R. capsulatus cyt b E295V mutant cyt bc1 (Rhodobacter capsulatus, UniProt D5ANZ3, E295V); test: Zn^2+ inhibition kinetics of DBH2:cyt c reductase activity, E295V mutant enzyme; type: biochemical
Chain of purified R. capsulatus cyt b E295V mutant cyt bc1 (D5ANZ3 whole entry E295V, one chain of several): as the sequence (D5ANZ3 whole entry E295V, one chain of several) above

[5] = target: T2, hemes of R. capsulatus cyt bc1 (Rhodobacter capsulatus, UniProt D5ANZ3)
T2 sequence (D5ANZ3 1-437): T1 sequence (D5ANZ3 1-437)
T2 sequence (D5ANZ2 1-191 partner): T1 sequence (D5ANZ2 1-191 partner)
T2 sequence (D5ANZ4 22-279 partner): T1 sequence (D5ANZ4 22-279 partner)

[6] = target: T3, purified R. capsulatus wild-type cyt bc1 (Rhodobacter capsulatus, UniProt D5ANZ3); test: Zn^2+ inhibition kinetics of DBH2:cyt c reductase activity, wild-type enzyme; type: biochemical; conditions: 40 mM Tris-HCl buffer pH 7.5, single homogeneous inhibition site fit, free Zn^2+
T3 sequence (D5ANZ3 1-437): T1 sequence (D5ANZ3 1-437)
T3 sequence (D5ANZ2 1-191 partner): T1 sequence (D5ANZ2 1-191 partner)
T3 sequence (D5ANZ4 22-279 partner): T1 sequence (D5ANZ4 22-279 partner)

bovine cyt bc1 [7] = conditions: cited from earlier work; remark: listed apart in the source
wild-type cyt bc1 = target: T4, wild-type cyt bc1 (Rhodobacter capsulatus, UniProt D5ANZ3); test: Isothermal titration calorimetry of Zn^2+ binding, wild-type enzyme
T4 sequence (D5ANZ3 1-437): T1 sequence (D5ANZ3 1-437)
T4 sequence (D5ANZ2 1-191 partner): T1 sequence (D5ANZ2 1-191 partner)
T4 sequence (D5ANZ4 22-279 partner): T1 sequence (D5ANZ4 22-279 partner)

E295V mutant cyt bc1 = E295V mutant cyt bc1 (Rhodobacter capsulatus, UniProt D5ANZ3, E295V); type: binding
Chain of E295V mutant cyt bc1 (D5ANZ3 whole entry E295V, one chain of several): as the sequence (D5ANZ3 whole entry E295V, one chain of several) above

[8] = E295V, blind fit, two-site model

**Q.** Which “Vmax of E295V relative to wild type (fold lower)” value ([1]; steady-state) does the source give for `CCCCCCCCCCc1c(C)c(O)c(OC)c(OC)c1O` [DBH2, Decylbenzohydroquinone] here?
**A.** 4 fold

**Q.** What about the Kcat ([1]; E295V) of the same compound?
**A.** 34.3 ± 4.5 s⁻¹

**Q.** And the Vmax ([1]; E295V)?
**A.** 10.6 ± 0.4 µmol/min/mg

**Q.** What about the Km ([1]; E295V, purified enzyme) of the same compound?
**A.** 3.1 ± 0.4 µM

**Q.** What about the Kcat [2] of the same compound?
**A.** 85.2 ± 13.1 s⁻¹

**Q.** And the Vmax [2]?
**A.** 42.4 µmol/min/mg and 42.4 ± 0.8 µmol/min/mg

**Q.** What about the Km ([2]; purified enzyme) of the same compound?
**A.** 4.9 ± 0.2 µM

**Q.** Which Ki (chicken cyt bc1) does the source give for `[Zn+2]` [Zn^2+] here?
**A.** 3 µM

**Q.** What about the Kd (bovine cyt bc1 [3]; pH 7.0, first value of cell, ref [39]) of the same compound?
**A.** 0.1 µM

**Q.** And the Kd (bovine cyt bc1 [3]; read-out: KD (second value), second value of cell, ref [39])?
**A.** > 2 µM

**Q.** And the Ki ([4]; 40 mM Tris-HCl buffer pH 7.5, single site fit, free Zn^2+)?
**A.** 2.6 µM

**Q.** What about the residual activity ([4]; [Zn^2+] > 0.2 mM) of the same compound?
**A.** 30%

**Q.** What about the “effect on midpoint potentials of the b-type hemes” value ([5]; wild type, 200 μM Zn^2+, oxidative titration, pH 8.0) of the same compound?
**A.** does not significantly affect

**Q.** What about the “effect on oxidation rate” value ([5]; with Zn^2+ added, +500 mV vs SHE) of the same compound?
**A.** remained unaffected

**Q.** What about the “time to fully reduced samples after application of the reducing potential” value ([5]; with Zn^2+ added, −500 mV vs SHE, within 7 minutes without Zn^2+) of the same compound?
**A.** 10 min

**Q.** And the Ki [6]?
**A.** 0.9 µM

**Q.** And the Ki (bovine cyt bc1 [7]; pH 7.0, ref [39])?
**A.** 0.1 µM

**Q.** And the “Complete inhibition (Zn^2+ concentration)” value (bovine cyt bc1 [7]; ref [39])?
**A.** [Zn^2+] > 5 μM

**Q.** What about the ΔH1 (wild-type cyt bc1; high affinity site) of the same compound?
**A.** -5.6 ± 0.2 kcal/mol

**Q.** And the ΔH2 (wild-type cyt bc1; lower affinity sites)?
**A.** -1.4 ± 0.2 kcal/mol

**Q.** What about the Kd (wild-type cyt bc1; read-out: KD1 (high affinity site), two-site model) of the same compound?
**A.** 0.5 ± 0.07 µM

**Q.** What about the Kd (wild-type cyt bc1; read-out: KD2 (lower affinity sites), two-site model) of the same compound?
**A.** 6.8 ± 0.9 µM

**Q.** What about the Kd (wild-type cyt bc1; read-out: KD (high affinity site), two-site model) of the same compound?
**A.** 0.5 µM

**Q.** And the Kd (wild-type cyt bc1; read-out: KD (lower affinity sites), two-site model)?
**A.** 6.8 µM

**Q.** What about the “n1, stoichiometry of high affinity site” value (wild-type cyt bc1; sites per protein complex) of the same compound?
**A.** 1.13 ± 0.03

**Q.** What about the “n2, number of lower affinity binding sites” value (wild-type cyt bc1; sites per protein complex) of the same compound?
**A.** 3.7 ± 0.2

**Q.** What about the n1 (E295V mutant cyt bc1; [8]) of the same compound?
**A.** 1.97 ± 0.08

**Q.** And the “n2, low affinity binding sites per cyt bc1” value (E295V mutant cyt bc1; [8])?
**A.** 7.1 ± 0.3

**Q.** And the ΔH1 (E295V mutant cyt bc1; [8])?
**A.** -9.9 ± 0.7 kcal/mol

**Q.** What about the ΔH2 (E295V mutant cyt bc1; [8]) of the same compound?
**A.** -2.6 ± 0.3 kcal/mol

**Q.** And the “n2, number of low affinity sites” value (E295V mutant cyt bc1; E295V, n1 = 1 fixed)?
**A.** 9.1 ± 0.5

**Q.** What about the ΔH1 (E295V mutant cyt bc1; E295V, n1 = 1 fixed) of the same compound?
**A.** -28 ± 4 kcal/mol

**Q.** What about the ΔH2 (E295V mutant cyt bc1; E295V, n1 = 1 fixed) of the same compound?
**A.** -0.9 ± 0.5 kcal/mol

**Q.** What about the Kd (E295V mutant cyt bc1; read-out: KD1 (high affinity site), E295V, two-site model with n1 = 1 fixed) of the same compound?
**A.** 1 ± 0.36 µM

**Q.** What about the Kd (E295V mutant cyt bc1; read-out: KD2 (low affinity sites), E295V, n1 = 1 fixed) of the same compound?
**A.** 3.5 ± 1.6 µM

**Q.** What about the Kd (E295V mutant cyt bc1; read-out: KD2, E295V, blind fit, two-site model) of the same compound?
**A.** 5.81 ± 1.22 µM

**Q.** What about the “change of KD1 of high affinity site in E295V compared to wild type” value (E295V mutant cyt bc1; unitary stoichiometry assumed) of the same compound?
**A.** increase by a factor of two
